The record followed here is ChEMBL document CHEMBL1151238, “New stilbene derivatives from Calligonum leucocladum” (2004).

In brackets after ≈: the same amount, converted by molar mass.

Holding throughout (format): functional
For test [1], the system named is Staphylococcus aureus. Description: Antimicrobial activity against methicillin-resistant Staphylococcus aureus 2 after 24 hrs. An outline of the steps:
(§1)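 Overnight 37 °C Mueller-Hinton broth cultures of clinical isolates or strain COL were diluted in 0.85% NaCl and spotted by inoculator at about 10⁶ cfu/mL. Plates were held 37 °C for 24 h. MIC was taken as the lowest concentration giving complete growth inhibition.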

Test [2] deals with Staphylococcus aureus. Nature of the test: Antimicrobial activity against methicillin-resistant Staphylococcus aureus 8 after 24 hrs. An outline of the steps:
as §1

Test [3] relates to Staphylococcus aureus. Description: Antimicrobial activity against methicillin-resistant Staphylococcus aureus COL after 24 hrs. The gist of the method: as §1
The subject of test [4] is Staphylococcus aureus. Description: Antimicrobial activity against methicillin-resistant Staphylococcus aureus 12 after 24 hrs. An outline of the steps: as §1
Test [5] has as its system Staphylococcus aureus. Description: Antimicrobial activity against methicillin-resistant Staphylococcus aureus 1 after 24 hrs. The gist of the method:
as §1

Test [6] has as its system Staphylococcus aureus. Nature of the test: Antimicrobial activity against methicillin-resistant Staphylococcus aureus 4 after 24 hrs. An outline of the steps: as §1
Test [7] relates to Staphylococcus aureus. Nature of the test: Antimicrobial activity against methicillin-resistant Staphylococcus aureus 5 after 24 hrs. An outline of the steps:
as §1

Test [8] is described as follows: DPPH radical scavenging activity assessed as ratio of absorbance at 20 uM relative to L-cysteine. The gist of the method: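 Test compound at 20 μM in ethanolic solution, mixed with ethanol, 50 mM MES buffer (pH 5.5) and 0.5 mM DPPH in ethanol. Decrease in absorbance at 517 nm read after 30 min. L-Cysteine served as reference. Value given as the ratio of absorbance between L-cysteine and test compound.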
A general note: DPPH is a stable violet radical that fades when it is reduced.

With `Cc1onc(-c2ccccc2)c1C(=O)N[C@@H]1C(=O)N2[C@@H]1SC(C)(C)[C@@H]2C(=O)O` [OXACILLIN], the MIC was determined as 256 µg/mL (≈ 638 µM) in test [1]; 256 µg/mL (≈ 638 µM) in test [2]; 512 µg/mL (≈ 1280 µM) in test [3]; 512 µg/mL (≈ 1280 µM) in test [4]; 512 µg/mL (≈ 1280 µM) in test [5]; 256 µg/mL (≈ 638 µM) in test [6]. Further, in test [7], the MIC is 256 µg/mL (≈ 638 µM).

Turning to `O=C(OC[C@H]1O[C@@H](Oc2cc(O)cc(/C=C/c3ccc(O)cc3)c2)[C@H](O)[C@@H](O)[C@@H]1O)c1cc(O)c(O)c(O)c1`, the MIC in test [1] is 125 µg/mL (≈ 230 µM); in test [2] it was 125 µg/mL (≈ 230 µM); in test [3] it was over 250 µg/mL; in test [4] it was 250 µg/mL (≈ 461 µM); in test [5] it was 125 µg/mL (≈ 230 µM); in test [6] it was 125 µg/mL (≈ 230 µM). Moreover, the MIC in test [7] was over 250 µg/mL. In test [8], the Ratio worked out at 1.3.

With `Oc1ccc(/C=C/c2cc(O)cc(O[C@@H]3OC[C@@H](O)[C@H](O)[C@H]3O)c2)cc1`, the Ratio in test [8] was 0.42.

On to `OC[C@H]1O[C@@H](Oc2cc(O)cc(/C=C/c3ccccc3)c2)[C@H](O)[C@@H](O)[C@@H]1O`, for which the Ratio in test [8] was found to be 0.14.

Consider `Oc1cc(O)cc(/C=C/c2ccccc2)c1` [PINOSYLVIN], for which the minimum inhibitory concentration (MIC) in test [1] was over 250 µg/mL; in test [2] it was over 250 µg/mL; in test [3] it was 125 µg/mL (≈ 589 µM); in test [4] it was over 250 µg/mL; in test [5], over 250 µg/mL; in test [6], over 250 µg/mL. Further, the minimum inhibitory concentration (MIC) in test [7] is 125 µg/mL (≈ 589 µM). Moreover, in test [8], the Ratio was 0.52.

Consider `CC(=O)O[C@@H]1CO[C@@H](Oc2cc(O)cc(/C=C/c3ccc(O)cc3)c2)[C@H](O)[C@H]1O`, for which the Ratio in test [8] came out at 0.2.

For `Oc1ccc(/C=C/c2cc(O)cc(O)c2)cc1` [RESVERATROL], the MIC in test [1], in test [2], in test [3], in test [4], in test [5] and in test [6] was over 250 µg/mL in each case. Moreover, the minimum inhibitory concentration (MIC) in test [7] was over 250 µg/mL. For the same molecule, in test [8], the Ratio is 1.77.

In the case of `OC[C@H]1O[C@@H](Oc2cc(O)cc(/C=C/c3ccc(O)cc3)c2)[C@H](O)[C@@H](O)[C@@H]1O`, the Ratio in test [8] stood at 0.54.

Usually MIC stands for the lowest concentration found to suppress growth. Lower therefore signals a more susceptible organism.
